{"data": "Assay results collected from several papers", "read-out": "metabolic stability", "note": "Compare with care: the assays were run in different laboratories."}
{"SMILES": "Cc1cc(Cl)c(Cl)cc1NC(=O)c1cc([N+](=O)[O-])c(N2CCNCC2)cc1Cl", "test system": "CD-1 mouse, liver microsomes", "conditions": "1 µM, 1 h, pH 7.4", "quantity": "scaled CLint", "result": "25 mL/min/kg"}
{"SMILES": "Cc1ccc(F)c2cc(C(=O)N[C@@H]3CCC[C@H](N4CCOCC4)C3)[nH]c12", "test system": "mouse, hepatocytes", "conditions": "0.5 µM, 1 h", "quantity": "scaled CLint", "result": "2170 mL/min/kg"}
{"SMILES": "O=C(Nc1ccc(Cl)c(Cl)c1)c1ccc(N2CCNCC2)c([N+](=O)[O-])c1", "test system": "CD-1 mouse, liver microsomes", "conditions": "1 µM, 1 h, pH 7.4", "quantity": "scaled CLint", "result": "12 mL/min/kg"}
{"SMILES": "c1ccc(-c2nc(NCc3nccs3)c3ccccc3n2)nc1", "test system": "mouse, liver microsomes", "quantity": "microsomal CLint", "result": "224 µL/min/mg"}
{"SMILES": "CC(=O)Nc1cc(Nc2cc(NC3CC3)n3ncc(C#N)c3n2)ccc1N1CCC[C@H](O)C1", "test system": "male CD-1 mouse, hepatocytes", "conditions": "1 µM, serum-free", "quantity": "scaled CLint", "result": "511 mL/min/kg"}
{"SMILES": "CC(=O)N(C)C1CCN(c2cc(F)cc(NC(=O)c3cc4c(F)ccc(C)c4[nH]3)c2)C1 (centres unmarked)", "test system": "mouse, hepatocytes", "conditions": "0.5 µM, 1 h", "quantity": "scaled CLint", "result": "239 mL/min/kg"}
{"SMILES": "N#Cc1ccccc1-c1nc(N2CCC(c3ccccn3)C2)c2ccccc2n1 (centres unmarked)", "test system": "mouse, liver microsomes", "quantity": "microsomal CLint", "result": "717 µL/min/mg"}
{"SMILES": "CO[C@@H](C[C@H]1C(C)=CC[C@@H]2[C@]3(C)C[C@H](O[C@@H]4O[C@@H](C)[C@H](OC(=O)c5cccc(O)c5)[C@@H](O[C@@H]5O[C@H](CO)[C@@H](O)[C@H](O)[C@H]5NC(C)=O)[C@H]4O)[C@@H](O)C(C)(C)[C@H]3CC[C@]21C)[C@H](N)C(=O)O", "test system": "mouse, hepatocytes", "conditions": "1 µM", "quantity": "hepatocyte CLint", "result": "4.69 µL/min/10⁶ cells"}
{"SMILES": "O=C(Nc1cncc(-c2nc3ccccc3s2)c1)c1cc([N+](=O)[O-])c(N2CCNCC2)cc1Cl", "test system": "CD-1 mouse, liver microsomes", "conditions": "1 µM, 1 h, pH 7.4", "quantity": "scaled CLint", "result": "10 mL/min/kg"}
{"SMILES": "CN[C@@H]1CCCN(c2ccc(Nc3cc(NC4CC4)n4ncc(C#N)c4n3)cc2NC(C)=O)C1", "test system": "male CD-1 mouse, hepatocytes", "conditions": "1 µM, serum-free", "quantity": "scaled CLint", "result": "162 mL/min/kg"}
{"SMILES": "c1ccc(-c2nc(Nc3ccn4nccc4c3)c3ccccc3n2)nc1", "test system": "mouse, liver microsomes", "quantity": "microsomal CLint", "result": "325 µL/min/mg"}
